In ChEMBL document CHEMBL6115033, “Discovery of a Pyrazolopyridinone-Based MYC Inhibitor That Selectively Engages Intracellular c-MYC and Disrupts MYC-MAX Heterodimerization” (J Med Chem, 2025):
Calls of active or inactive are those of the source. The calls are words filed in the database; no cut-off is given here.

Experiments:
[1] = Induction of apoptosis in human P493-6 cells assessed as early apoptotic cells at 50 uM incubated for 24 hrs by Annexin V/PI staining based flow cytometry analysis (reference value: 2.52 %); format: functional
MDA-MB-468 [2] = test: Antitumor activity against human MDA-MB-468 cells xenografted in mouse assessed as upregulation of caspase-3 expression at 10 mg/kg, sc measured at 14 to 26 days by IHC analysis; conditions: time 14-26 day
P493-6 [3] = test: Downregulation of E2F2 mRNA expression in human P493-6 cells at 25 uM incubated for 12 hrs by qRT-PCR analysis; format: functional, cell-based
In short: (§1)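 Cells (500,000/well) were cultured with or without 25 µM for the indicated time. Total RNA was extracted with TRIzol and reverse-transcribed. qPCR used SYBR green with target-gene primers, reported as ΔΔCT.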

P493-6 [4] = test: Downregulation of SKP2 mRNA expression in human P493-6 cells at 25 uM incubated for 12 hrs by qRT-PCR analysis; format: functional, cell-based
In short: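 P493-6 cells seeded at 500,000 per well and cultured with or without 25 uM compound for the indicated time. Total RNA extracted with TRIzol. Reverse transcription at 25 °C for 10 min, 37 °C for 120 min, then 85 °C for 5 min. SYBR green qPCR used primers for MYC target genes. Relative mRNA expressed as ΔΔCT.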

MCF7 [5] = test: Induction of apoptosis in human MCF7 cells cultured as 3D spheroids assessed as inhibition of cell growth incubated for 5 days; format: functional, cell-based; conditions: time 5.0 day
In short: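 Cells plated at 4000 per well in low-attachment 24-well plates and grown in Mammocult medium for 48 h to form mammospheres. Spheres then exposed to 25 uM compound for 5 days, with untreated control wells. Read-out was imaging of the mammospheres formed.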

[6] = molecular target: Myc proto-oncogene protein (Homo sapiens) (UniProt P01106); test: Binding affinity to MYC in human P493-6 cells assessed as induction of destabilization at 10 to 50 uM measured for 2 hr by CETSA analysis; format: cell-based; conditions: DESTABILISER, dose 10-50 µM
Myc proto-oncogene protein (Homo sapiens), sequence (P01106 whole entry): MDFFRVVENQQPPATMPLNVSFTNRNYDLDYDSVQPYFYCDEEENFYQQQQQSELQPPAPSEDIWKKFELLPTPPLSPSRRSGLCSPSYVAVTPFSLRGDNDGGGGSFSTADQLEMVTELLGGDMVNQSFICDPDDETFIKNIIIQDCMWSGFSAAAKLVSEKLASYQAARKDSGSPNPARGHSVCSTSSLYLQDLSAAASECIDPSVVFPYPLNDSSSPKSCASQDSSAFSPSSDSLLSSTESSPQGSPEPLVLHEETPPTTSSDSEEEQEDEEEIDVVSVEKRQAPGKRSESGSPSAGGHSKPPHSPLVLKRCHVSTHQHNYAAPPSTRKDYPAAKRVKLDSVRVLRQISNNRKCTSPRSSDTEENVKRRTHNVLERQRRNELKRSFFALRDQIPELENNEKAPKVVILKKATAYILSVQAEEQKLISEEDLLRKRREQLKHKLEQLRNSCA

MDA-MB-468 [7] = test: Downregulation of SKP2 mRNA expression in human MDA-MB-468 cells at 25 uM incubated at 48 hrs by qRT-PCR analysis; format: functional, cell-based; in short: as §1
[8] = molecular target: T1, c-Myc/c-Max (Homo sapiens) (UniProt P01106+P61244); test: Disruption of MYC-MAX interaction in human P493-6 cells assessed as reduction in myc level at 25 uM; format: cell-based
T1 sequence (P01106 whole entry): as above
T1 sequence (P61244 2-160 partner limits assumed): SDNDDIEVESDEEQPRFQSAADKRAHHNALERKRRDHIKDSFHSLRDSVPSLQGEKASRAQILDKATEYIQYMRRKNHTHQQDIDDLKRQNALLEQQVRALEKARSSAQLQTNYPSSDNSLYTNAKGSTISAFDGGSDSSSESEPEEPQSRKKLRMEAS

[9] = Induction of apoptosis in human P493-6 cells assessed as necrotic cells at 25 uM incubated for 24 hrs by Annexin V/PI staining based flow cytometry analysis (reference value: 0.11 %); format: functional
MCF7 [10] = test: Antiproliferative activity against human MCF7 cells assessed as cell viability incubated for 96 hrs by MTT assay; format: functional, cell-based; conditions: MCF7, 96 h
In short: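 Adherent cells (2000/well) attached overnight, then exposed to compounds at 0.14–100 µM for 96 h in DMEM with 10% FBS. MTT at 0.5 mg/mL for 4 h in the dark, formazan dissolved in DMSO, absorbance at 570 nm. Compounds were freshly prepared in DMSO, with DMSO below 1%.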

P493-6 [11] = test: Downregulation of CCNA2 mRNA expression in human P493-6 cells at 25 uM incubated for 12 hrs by qRT-PCR analysis; format: functional, cell-based; in short: as §1
MDA-MB-468 [12] = test: Downregulation of SKP2 mRNA expression in human MDA-MB-468 cells at 25 uM incubated for 12 hrs by qRT-PCR analysis; format: functional, cell-based; in short: as §1
P493-6 [13] = test: Downregulation of CDC25A mRNA expression in human P493-6 cells at 25 uM incubated for 12 hrs by qRT-PCR analysis; format: functional, cell-based; in short: as §1
[14] = molecular target: T1, c-Myc/c-Max (Homo sapiens); test: Disruption of MYC-MAX interaction in human MDA-MB-468 cells at 25 uM incubated for 3 to 12 hrs by Western blot analysis; format: cell-based; conditions: time 3-12 hrs
In short: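 Cells were given 25 µM or DMSO for 0, 3, 5 and 12 h. Cytoplasmic and nuclear lysate fractions were pooled. 2 mg protein was immunoprecipitated with MYC antibody overnight, then protein A/G beads for 4 h at 4 °C. Bound MAX was detected by western blot and quantified relative to MYC; MAX input was also measured.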

MDA-MB-468 [15] = test: Downregulation of MYC level in human MDA-MB-468 cells incubated for 24 hrs by Western blot analysis; format: functional, cell-based; conditions: dose <= 50.0 µM
In short: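 Cells (300,000/well) were plated 24 h, then exposed to graded concentrations or DMSO for 24 h. Laemmli lysates were run on 4–20% SDS-PAGE and immunoblotted for MYC. Levels were normalized to actin. Mean ± SD, n = 2, one-way ANOVA with Dunnett.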

[16] = Induction of apoptosis in human P493-6 cells assessed as late apoptotic cells at 50 uM incubated for 24 hrs by Annexin V/PI staining based flow cytometry analysis (reference value: 6.52 %); format: functional
[17] = Antiproliferative activity against tetracycline-treated human P493-6 cells expressing MYC assessed as inhibition of cell proliferation incubated for 96 hrs by cell titer glo assay; format: functional, cell-based; conditions: P493-6, 96 h
In short: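 P493-6 cells (3000/well, RPMI) were seeded overnight at 37 °C, then given compounds at final 0.14–100 µM for 96 h. MYC-off cells were pretreated with 0.1 µg/mL tetracycline for 72 h. Read-out was CellTiter-Glo luminescence after equilibration to room temperature. IC50 was determined in high-MYC and MYC-off cells.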

MDA-MB-468 [18] = test: Downregulation of CDC25A mRNA expression in human MDA-MB-468 cells at 25 uM incubated at 48 hrs by qRT-PCR analysis; format: functional, cell-based; in short: as §1

In the case of `N#Cc1cc2c(-c3ccc(Cl)cc3)nn(-c3ccccc3)c2[nH]c1=O`, the Activity [1] is reported as 5.11%, the Activity (MDA-MB-468 [2]) is reported as “Active” and the Activity (P493-6 [3]) is reported as “Active”. The Activity (P493-6 [4]) was “Active”, the Activity (MCF7 [5]) was “Active” and the Activity [6] was “Active”. For the same compound, the Activity (MDA-MB-468 [7]) was “Active”, the Activity [8] was “Active” and the Activity [9] was 0.095%. The IC50 (MCF7 [10]) was 39.4 µM, the Activity (P493-6 [11]) was “Active” and the Activity (MDA-MB-468 [12]) was “Active”. The Activity (P493-6 [13]) was “Active”, the Activity [14] was “Active” and the Activity (MDA-MB-468 [15]) was “Dose-dependent-effect”. For the same compound, the Activity [16] was 17.6%, the IC50 [17] was 58.9 µM and the Activity (MDA-MB-468 [18]) was “Active”.
